Among the data in ChEMBL document CHEMBL4513216, “Probing the Open Global Health Chemical Diversity Library for Multistage-Active Starting Points for Next-Generation Antimalarials” (ACS Infect Dis, 2020) are cytotoxicity values, retold here.

The data set in a line: Toxicity liver stage against HepG2, at 10uM. In kind it is cell-based. Also on record: test concentration 10 uM, cell line HepG2-A16-CD81EGFP. As to conditions: human, HepG2-A16-CD81EGFP cells; read-out: INHIBITION
In outline: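 Uninfected HepG2-A16-CD81EGFP cells, 3 × 10^3 per well, 1536-well, plated on prespotted compound at 10 μM final, parasite-free screening media added to match infected plates; puromycin 10 μM positive, DMSO 0.5% negative; run in parallel with 48 h PbLuc assay at 37 °C, 5% CO2; viability by CellTiter-Glo luminescence, normalized to controls.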
As for `C[S+](C)[c-]1c(=O)[nH]c(=O)n(CCc2ccc(F)cc2)c1=O`, the cytotoxicity at 10 µM worked out at 2.86%.
Next, `CCOC(=O)c1nc(CC(=O)Nc2ccc3cc[nH]c3c2)no1`: 7.12%; `CC(C)n1c(=O)c2ccccc2n(CCN2CCCCC2)c1=O`: -16.6%; `COCCn1cc(CC(=O)Nc2cc(C)n(C)n2)c2ccccc21`: -1.96%.
In the case of `COCC(=O)N1CC[C@H]2N(C)CC[C@@]2(C(=O)Nc2ccccc2)CC1`, the cytotoxicity at 10 µM amounted to 3.48%.
As for `CCn1cc(C(=O)Nc2cc(C)ccc2C)cn1`, the cytotoxicity at 10 µM is 0.946%.
As to `CCOCC(=O)N1CCC(Oc2ccc(Cl)cn2)CC1`, the cytotoxicity at 10 µM worked out at 7.39%.
Turning to `CCCC(=O)N1CCC2(CC1)CC(NC(C)=O)c1ccccc1O2` (stereo unspecified), the cytotoxicity at 10 µM is 5.08%.
For the compound `CNC(=O)[C@@]12CCC3(CCN(C(C)=O)CC3)[C@@H]1CN(S(C)(=O)=O)C2`, the cytotoxicity at 10 µM was -3.61%.
Next, `O=C1NC(c2ccccc2)=N[C@@]12CC[C@@H]1CN(CC3CCOCC3)C[C@@H]12`: 4.01%.
Consider `c1ccc2c(N3CCCCC3)cnnc2c1`, for which the cytotoxicity at 10 µM is -5.34%.
For `Cc1nccc(C2CN(Cc3ccc(-c4ccccc4C(=O)O)o3)C2)n1`, the cytotoxicity at 10 µM came out at 4.28%.
As for `CS(=O)(=O)c1cn[nH]c1C1CCCN(C(=O)Cn2cccn2)C1` (stereo unspecified), the cytotoxicity at 10 µM was -11.7%.
On to `CNc1cc(C2CCCN2S(=O)(=O)c2cccc(F)c2)ccn1` (stereo unspecified), for which the cytotoxicity at 10 µM was -22.7%.
Next, `Cc1noc(C)c1-c1nc(N(C)CCN(C)C)ncc1-c1cnccn1`: -12.4%; `Cc1cnc(-c2nc(C3CCN(C(=O)Cc4ccsc4)CC3)no2)cn1`: -29.5%.
With `Clc1ccccc1CN1CCCC(c2nnc(-c3cnccn3)o2)C1` (stereo unspecified), the cytotoxicity at 10 µM is -10.3%.
Consider `O=C(NCCN1CCOCC1)Nc1cnc2cc(Cl)ccc2c1O`, for which the cytotoxicity at 10 µM is -24%.
Next, `CCC(C(=O)NCc1ccn(-c2ccc(F)cc2)n1)N1CCCC1=O` (stereo unspecified): -5.63%; `O=S(=O)(CCCn1cncn1)Cc1cccc(F)c1`: 2.31%.
For the compound `CN(Cc1ccc(F)cc1)C(=O)c1ccoc1CN1CCNC(=O)C1`, the cytotoxicity at 10 µM is -3.57%.
As for `CN1CCN(C2CCN(Cc3noc(C4CC4)n3)CC2)C1=O`, the cytotoxicity at 10 µM was 8.54%.
The same measure for `CN(CC(=O)N(C)C(c1ccc(Cl)cc1)c1cccnc1)C1CC1` (stereo unspecified): 10.9%; for `COc1c(C2CCCN2C(=O)c2ccc(C(N)=O)s2)c(C)nn1C` (stereo unspecified): 0.00973%.
In the case of `Cc1ccc(CN(C(=O)NC2CCS(=O)(=O)C2)C2CC2)o1` (stereo unspecified), the cytotoxicity at 10 µM was -155%.
`O=C(NC1CCN(Cc2ccc(F)cc2)CC1)c1ccc2c(c1)CCC2`: the cytotoxicity at 10 µM was 2.55%.
Consider `CNC(=O)c1cccc(CN2CCC(N(C)Cc3ncc(C)o3)C2)c1` (stereo unspecified), for which the cytotoxicity at 10 µM is -103%.
Regarding `CC(NC(=O)Nc1cnn(CC(N)=O)c1)c1ccc(Cl)s1` (stereo unspecified), the cytotoxicity at 10 µM came out at 11.5%.
Next, `Cc1noc(CNc2cc3c(cc2Cl)NC(=O)CO3)n1`: 3.07%.
Consider `Cc1cc(NC(=O)N2CCCC(O)C2)nn1-c1ccccc1Cl` (stereo unspecified), for which the cytotoxicity at 10 µM was 4.99%.
As for `CCCC(NC(=O)c1ccc(OC)cc1C)c1nnn[nH]1` (stereo unspecified), the cytotoxicity at 10 µM was determined as 2.06%.
For `O=C(Nc1cccnc1)Nc1cccc(CN2CCC(O)CC2)c1`, the cytotoxicity at 10 µM is -4.06%.
For the compound `CC1CN(CC(=O)NC(=O)NCc2cccs2)CCN1CC(F)(F)F` (stereo unspecified), the cytotoxicity at 10 µM was -0.402%.
On to `CSc1ccsc1C(=O)NC(C)c1ccc2c(c1)CCC(=O)N2` (stereo unspecified), for which the cytotoxicity at 10 µM came to 1.28%.
Turning to `CC(NCC1CCS(=O)(=O)CC1)c1cccc(OC(F)F)c1` (stereo unspecified), the cytotoxicity at 10 µM was -5.16%.
On to `CN(CCC#N)C(=O)CN1CCC(c2cc3ccccc3[nH]2)CC1`, for which the cytotoxicity at 10 µM was found to be 4.35%.
In the case of `Cc1ccc(C(O)CNC(=O)CCCc2ccccn2)o1` (stereo unspecified), the cytotoxicity at 10 µM was found to be 0.166%.
Turning to `CCC(C)c1cc(C(=O)N(CC(=O)NC)c2cccc(F)c2)on1` (stereo unspecified), the cytotoxicity at 10 µM is 6.33%.
With `CCC(C)NS(=O)(=O)c1ccc(C(=O)NC2(C#N)CCC2)cc1` (stereo unspecified), the cytotoxicity at 10 µM is -7.79%.
As to `Cc1ccccc1CNc1ccccc1OCC(=O)N1CCOCC1`, the cytotoxicity at 10 µM was -2.38%.
The same measure for `COCCNC(=O)N1CCCC1COc1ccccc1` (stereo unspecified): 2.04%; for `CC(=O)N(C)C1CCCc2nc(C)sc21` (stereo unspecified): -4.97%.
With `CCn1c(CN(C)CC(=O)N(C)C)nc2c(F)cccc21`, the cytotoxicity at 10 µM was -4.36%.
For the compound `Cc1nnc(SCCC(=O)N(C)Cc2ccc(Cl)s2)[nH]1`, the cytotoxicity at 10 µM stood at 14.4%.
On to `CN(Cc1cc(F)ccc1C#N)CC(C)(CO)CO`, for which the cytotoxicity at 10 µM was -10.4%.
For `CC(C)C(NC(=O)c1ccc(Cl)cc1Cl)C(=O)Nc1ccn(C)n1` (stereo unspecified), the cytotoxicity at 10 µM stood at 1.5%.
The same measure for `c1cnn(CCNCc2csc(-c3ccc4c(c3)OCO4)n2)c1`: 4.12%.
As for `O=C(CCc1ccsc1)NCC1CCN(c2ccccc2)C1` (stereo unspecified), the cytotoxicity at 10 µM is 21.1%.
Take `Cc1nc(CN2C(=O)CCC23CCN(Cc2ccco2)CC3)cs1`: the cytotoxicity at 10 µM is -105%.
Consider `Cc1nc(N2CCCC2)nc2c1CCN(C(=O)c1ccoc1C)CC2`, for which the cytotoxicity at 10 µM was -111%.
For the compound `CNC(=O)C1Cn2ccnc2C2(CCN(Cc3c(C)noc3C)CC2)O1` (stereo unspecified), the cytotoxicity at 10 µM is -68.6%.
For `CC(C)CN1C[C@@H](C(=O)O)C[C@@H](C(=O)NCc2ccncc2)C1`, the cytotoxicity at 10 µM is -147%.
The same measure for `Cc1ccc2oc(=O)n(CCC(=O)N3CCCC4(CNC(=O)O4)C3)c2c1` (stereo unspecified): -6%.
In the case of `CN(CCO)C[C@@H]1CN(C(=O)c2cccc(OC(F)F)c2)C[C@@H]1CO`, the cytotoxicity at 10 µM was -0.185%.
As to `Cc1cnn(CCC(=O)N2CCN(C(=O)C3CC3)[C@@H]3CS(=O)(=O)C[C@@H]32)c1`, the cytotoxicity at 10 µM stood at 0.168%.
The same measure for `O=C(CC1CCc2ccccc21)N1CCC(C(=O)O)(n2ccnc2)CC1` (stereo unspecified): 10.7%.
In the case of `CCn1c(CN(C)C)nnc1C1CCN(Cc2ccncc2)CC1`, the cytotoxicity at 10 µM came to 8.18%.
Consider `Cc1ccccc1-n1cc(-c2ccnc(N3CCCC(O)C3)n2)cn1` (stereo unspecified), for which the cytotoxicity at 10 µM was 6.48%.
Take `CCc1cnc(N)nc1N(C)CCc1cnn(C)c1`: the cytotoxicity at 10 µM came out at 55.9%.
The same measure for `COc1ccc(C[C@@H]2CC[C@H](CN(C)C3CCN(C)CC3)O2)cc1`: -7.25%; for `CN(C)CC1(O)CCCN(C(=O)c2ccccc2-n2cncn2)C1` (stereo unspecified): 2.11%; for `CNC(=O)c1cccnc1N1CCN(Cc2ccccc2)C(CCO)C1` (stereo unspecified): -6.03%.
Take `C[C@@H]1CN(Cc2ccncc2)C[C@@]1(O)C1CC1`: the cytotoxicity at 10 µM was -5.08%.
For `CN(CC1(O)CCCN(CCC2CCCCC2)C1=O)C1CCOCC1` (stereo unspecified), the cytotoxicity at 10 µM worked out at 12.7%.
In the case of `CCc1csc(C2CCCN(C(=O)c3ccc(=O)n(CC)n3)C2)n1` (stereo unspecified), the cytotoxicity at 10 µM is -1.52%.
As to `Cn1ccc(CN2CCC(OCc3ccccc3)CC2)cc1=O`, the cytotoxicity at 10 µM came to 0.259%.
Take `Cc1cc(C)n(CC2CN(CCC(=O)NC3CCCCC3)CCO2)n1` (stereo unspecified): the cytotoxicity at 10 µM is -2.95%.
The same measure for `CCOc1ncccc1C(=O)N1CCCC1Cn1nc(C)cc1C` (stereo unspecified): -4.45%; for `COc1cccc(-n2nnc(C(=O)N3CCCCCC3)c2C)c1`: -9.71%.
Turning to `Cc1ccsc1C(=O)N(C)Cc1ccncc1`, the cytotoxicity at 10 µM was -4.54%.
Turning to `CS(=O)(=O)Cc1ccc(CNC(=O)N2CCC(C(N)=O)C2)cc1` (stereo unspecified), the cytotoxicity at 10 µM is -6.43%.
With `OC(COCc1cccs1)CN1CCc2c(ncn2C2CC2)C1` (stereo unspecified), the cytotoxicity at 10 µM is -4.29%.
As for `Cc1cnn(CC2CCCN2CCCS(=O)(=O)N(C)C)c1` (stereo unspecified), the cytotoxicity at 10 µM was -7.45%.
On to `Cc1cc(OCC(=O)N2CCCC2c2noc(C)n2)no1` (stereo unspecified), for which the cytotoxicity at 10 µM was -11.1%.
Regarding `CCn1cnnc1CNC(=O)c1cc(Cl)ccc1I`, the cytotoxicity at 10 µM is -5.98%.
`COc1ccc(NC(=O)NCC(O)c2ccccc2F)c(OC)c1` (stereo unspecified): the cytotoxicity at 10 µM stood at 3.22%.
For the compound `CCNC(c1ccc(Br)cc1)c1cccnc1` (stereo unspecified), the cytotoxicity at 10 µM is -0.1%.
The same measure for `N#Cc1cccc(S(=O)(=O)NC(=O)COC2CCCC2)c1`: -4.79%; for `CSc1nccn1-c1cccc(C(=O)NCCCN2CCOCC2)c1`: -4.74%; for `CN1CCCN(C(=O)NCc2csc(Br)c2)CC1`: -5.85%.
For the compound `CCOCC(O)CN1CCN(C(=O)Cc2ccc(C)nc2)CC1` (stereo unspecified), the cytotoxicity at 10 µM is -4.97%.
`CN(Cc1cnn(C)c1)C(=O)NC1CCN(c2ncccn2)CC1`: the cytotoxicity at 10 µM is -5.82%.
On to `COc1ncccc1NC(=O)C1CCS(=O)(=O)C1` (stereo unspecified), for which the cytotoxicity at 10 µM is -4.48%.
As for `c1cc(CNc2cnc(C3CCCN3)cn2)ccn1` (stereo unspecified), the cytotoxicity at 10 µM was -6.77%.
For the compound `Cn1cc(CN2CC[C@H]3CO[C@H](CNc4ncccn4)[C@H]3C2)cn1`, the cytotoxicity at 10 µM is -15.6%.
Next, `O=C(Cc1ccccc1)N1CC[C@H]2[C@@H]1CCC(=O)N2Cc1ccncc1`: 3.07%.
For `CS(=O)(=O)N1Cc2nccn2CC(CNC(=O)c2cccnc2)C1` (stereo unspecified), the cytotoxicity at 10 µM is -143%.
As for `Cc1ccc(N2CCC3(CCC(=O)N3Cc3ccncc3)CC2)nn1`, the cytotoxicity at 10 µM was -110%.
The same measure for `Cc1cccc(COC[C@H]2CC[C@H]3[C@H](CCN3C(=O)CC3CC3)O2)n1`: -4.66%.
Turning to `CN(Cc1cccnc1)C[C@@H]1OC[C@H]2CN(Cc3ccoc3)CC[C@H]21`, the cytotoxicity at 10 µM was -137%.
`CN(C)C(=O)CN1CCc2ncnc(N(C)C)c2CC1`: the cytotoxicity at 10 µM was -93.2%.
Next, `COCCN1CC[C@@H]2O[C@H](COCc3csc(C)n3)CC[C@@H]21`: -76.7%; `CC(C)N(C)Cc1n[nH]c2c1CCN(C(=O)c1ccc[nH]1)C2`: -133%; `O=C(Cc1ccccn1)NCC1OCCc2cn(CC3CC3)nc21` (stereo unspecified): 7.51%.
As for `O=c1occ(CN2CCOCC2)c(O)c1CN1CCOCC1`, the cytotoxicity at 10 µM was -12.1%.
Consider `CC(C)n1c(=O)[nH]c2cn(-c3ccc(F)cc3)c(=O)n21`, for which the cytotoxicity at 10 µM is -7.74%.
